Source: PubChem BioAssay (SRMLSC)
The sample as a whole holds a higher share of hits than the screen did.
PTEN del growth: suppresses growth of cells with PTEN deletion; HCT116 PTEN-null viability, CellTiter-Glo, 60 h; hits give low values; viability, % at 10 µM; 140,000 compounds, 1.2% hits;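 active means viability at or below a set limit, 4 SD under the median of all tested compounds, cut at about 3.7% in these data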;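 further: PTEN knockout HCT116 line with beta catenin targeted HCT116 as companion control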
Lung fibro prol: blocks proliferation of human lung fibroblasts; 85,000 compounds, 1.1% hits; LL 47 human lung fibroblast viability, ATP luminescence; hits give low values; viability, % at 10 µM; AID 719;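 active means viability at or below 50% in the single dose screen; inactive means viability above 50%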;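 further: compound exposure lasted 72 h before the ATP readout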
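Benchmarks: Cell-only wells, no compound | Test system: LL 47 human lung fibroblasts, passage 12 or lower | Input: 1,150 cells/well | Measured by: CellTiter-Glo luminescence measuring cellular ATP | Medium: IMEM, 15% FBS supplement | Schedule: Overnight attachment after seeding, then 72 h compound exposure at 37 °C | Doses: Compound addition at 0.1% DMSO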
bCat KO growth: beta-catenin-lacking colon tumor cell growth suppression. AID 818. HCT116 beta-catenin knockout viability, CellTiter-Glo, 60 h; hits give low values. 140,000 compounds, 1.5% hits. viability, % at 10 µM;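 active means viability at or under a set limit, the compound median less 4 SD, cut at about 6% in these data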
HUVEC inhibit: inhibitors of human endothelial cell proliferation | HUVEC proliferation, CellTiter-Glo luminescence, 72 h; hits give low values | viability, % at 10 µM (by protocol) | 86,000 compounds, 1.1% hits;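 active means viability at or below 30%; inactive means viability above 30%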
H69AR growth 86K: blocks growth of human H69AR lung tumor cells. H69AR lung tumor viability, ATP luminescence, 72 h; hits give low values. viability, % at 10 µM. 85,000 compounds, 6% hits. AID 598;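 active means viability at or below 40%; inactive means viability above 40%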;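 further: multidrug resistant small cell line overexpressing MRP-1 efflux transporter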
Numbers stand for hits.

What do the screens show for `Cc1ccccc1NC(=S)NCc1ccc(Cl)cc1`?
PTEN del growth: inactive; bCat KO growth: inactive

Results for CCC(=O)Nc1cccc(C(=O)c2ccccc2)c1 ?
PTEN del growth: inactive; Lung fibro prol: inactive; bCat KO growth: inactive; HUVEC inhibit: inactive; H69AR growth 86K: inactive

What do the screens show for `Cc1[nH]n(-c2ccc([N+](=O)[O-])cc2)c(=O)c1N=Nc1nc2ccccc2s1`?
HUVEC inhibit: inactive; H69AR growth 86K: 35

How did Cc1ccc(-c2cc3cccc[n+]3cc2-c2ccc(C)cc2)cc1 do in these assays?
PTEN del growth: inactive; bCat KO growth: 3.2

How did COc1ccc(N/N=C(/C)c2cnnc(-c3ccccc3)n2)cc1 do in these assays?
PTEN del growth: inactive; bCat KO growth: inactive

How did CCC(C)NC(=O)CSc1nc2c(sc(=S)n2Cc2ccco2)c(=O)n1-c1ccccc1 (stereo unspecified) do in these assays?
PTEN del growth: inactive; Lung fibro prol: inactive; bCat KO growth: inactive; HUVEC inhibit: inactive; H69AR growth 86K: 31.6

What do the screens show for `Cc1cc(NC2CCCCC2)nc(-c2ccccc2O)n1`?
PTEN del growth: inactive; Lung fibro prol: inactive; bCat KO growth: inactive; HUVEC inhibit: inactive; H69AR growth 86K: 38

How did COc1ccc2c(c1)O[C@H](c1ccc3c(c1)OCO3)[C@@H](OC(=O)N[C@H](C)C1CCCCC1)C2=O do in these assays?
PTEN del growth: 1.2; bCat KO growth: inactive

What do the screens show for `COc1cc(/C=N/NC(=O)c2ccc(O)cc2)ccc1Oc1ccc([N+](=O)[O-])cn1`?
PTEN del growth: inactive; bCat KO growth: inactive

Results for COc1ccc(-c2cn3c(C)c(C(=O)Nc4cccc(NC(C)=O)c4)sc3n2)cc1 ?
PTEN del growth: inactive; Lung fibro prol: inactive; bCat KO growth: inactive; HUVEC inhibit: 23; H69AR growth 86K: 26

Results for CCOC(=O)c1ccccc1NC(=O)Cn1c(-c2nonc2N)nc2ccccc21 ?
PTEN del growth: inactive; Lung fibro prol: 47; bCat KO growth: inactive; HUVEC inhibit: inactive; H69AR growth 86K: 27

How did COc1cccc(C2C(C(=O)Nc3ccccc3)=C(C)N=c3s/c(=C/c4ccc(OCC(=O)O)cc4)c(=O)n32)c1 (stereo unspecified) do in these assays?
PTEN del growth: inactive; bCat KO growth: inactive

How did O=C1N=C(N2CCOCC2)S/C1=C1\C(=O)N(Cc2ccccc2)c2ccccc21 do in these assays?
PTEN del growth: inactive; Lung fibro prol: inactive; bCat KO growth: inactive; HUVEC inhibit: inactive; H69AR growth 86K: 29

Results for Cc1cc(OCc2cn3cccnc3n2)ccc1Cl ?
PTEN del growth: inactive; bCat KO growth: inactive

Results for CCCOC(=O)c1cccc(NC(=O)c2cccnc2)c1 ?
PTEN del growth: inactive; Lung fibro prol: inactive; bCat KO growth: inactive; HUVEC inhibit: inactive; H69AR growth 86K: inactive

How did Cc1noc(C)c1CSc1nc2ccccc2c(=O)n1-c1ccc(F)cc1F do in these assays?
PTEN del growth: inactive; Lung fibro prol: inactive; bCat KO growth: inactive; HUVEC inhibit: inactive; H69AR growth 86K: 23.2

How did COc1ccccc1CNC(=O)c1ccc(OC(F)F)c(OC)c1 do in these assays?
PTEN del growth: inactive; bCat KO growth: inactive

Results for O=C(Nc1ccccc1C(=O)NC(Cc1ccccc1)C(=O)NC1CCCCC1)c1ccccc1 (stereo unspecified) ?
PTEN del growth: inactive; bCat KO growth: inactive

How did CSc1ccccc1NC(=O)CN(c1ccccc1Br)S(C)(=O)=O do in these assays?
PTEN del growth: inactive; bCat KO growth: inactive

Results for CC1=C(C(=O)OCc2ccc3c(c2)OCO3)C(c2ccc(F)cc2)NC(=O)N1 (stereo unspecified) ?
PTEN del growth: inactive; bCat KO growth: inactive

Results for COCCn1c(SCC(=O)Nc2cc(C)nn2-c2ccccc2)nnc1-c1ccncc1 ?
PTEN del growth: inactive; bCat KO growth: inactive

Results for Cc1cc(NC(=O)C2CC(=O)N(c3ccccc3)C2)no1 (stereo unspecified) ?
PTEN del growth: inactive; bCat KO growth: inactive

Results for COc1cc(/C=C2/CCc3ccccc3C2=O)cc(OC)c1OC ?
PTEN del growth: inactive; bCat KO growth: inactive

Results for COC(=O)c1ccc(/C(O)=C(\C#N)c2nc3ccccc3s2)cc1 ?
PTEN del growth: inactive; Lung fibro prol: inactive; bCat KO growth: inactive; HUVEC inhibit: inactive; H69AR growth 86K: 32

Results for O=C(O)CCC(=O)c1ccc2c(c1)OCCO2 ?
PTEN del growth: inactive; Lung fibro prol: inactive; bCat KO growth: inactive; HUVEC inhibit: inactive; H69AR growth 86K: inactive

How did Cc1ccc(C(=O)Nc2ncc(Cc3ccc(F)cc3)s2)o1 do in these assays?
PTEN del growth: inactive; Lung fibro prol: inactive; bCat KO growth: inactive; HUVEC inhibit: 30; H69AR growth 86K: inactive

What do the screens show for `CCC(C)NC(=O)CCc1nc2ccccc2n1-c1ccccc1` (stereo unspecified)?
PTEN del growth: inactive; bCat KO growth: inactive

How did Cc1cc(N2CCC(C)CC2)nc(SCC(=O)c2ccccc2)n1 do in these assays?
PTEN del growth: inactive; Lung fibro prol: inactive; bCat KO growth: inactive; HUVEC inhibit: inactive; H69AR growth 86K: 40

Results for CCN(c1ccccc1)c1cc(C)nc2nc(C)nn12 ?
PTEN del growth: inactive; Lung fibro prol: inactive; bCat KO growth: inactive; HUVEC inhibit: inactive; H69AR growth 86K: inactive

Results for O=C(CSc1nnc(SCc2cccc3ccccc23)s1)c1ccc2c(c1)OCO2 ?
PTEN del growth: inactive; bCat KO growth: inactive

Results for Cc1cccc(CS(=O)(=O)c2nnc([C@H](Cc3ccccc3)NC(=O)OC(C)(C)C)o2)c1 ?
PTEN del growth: 1.4; Lung fibro prol: inactive; bCat KO growth: 1.4; HUVEC inhibit: inactive; H69AR growth 86K: 0.5

What do the screens show for `O=c1oc2c(O)c(O)cc3c(=O)oc4c(O)c(O)cc1c4c23`?
PTEN del growth: inactive; Lung fibro prol: inactive; bCat KO growth: inactive; HUVEC inhibit: inactive; H69AR growth 86K: 16.4

How did CCOCCOC(=O)c1[nH]c2c(c1C)C(=O)CC(c1ccc(N(C)C)cc1)C2 (stereo unspecified) do in these assays?
PTEN del growth: inactive; bCat KO growth: inactive

How did Cc1ccc(S(=O)(=O)Cc2ccc(C(=O)N3CCN(c4cc(C)ccc4C)CC3)o2)cc1 do in these assays?
PTEN del growth: inactive; Lung fibro prol: inactive; bCat KO growth: inactive; HUVEC inhibit: inactive; H69AR growth 86K: 17

Results for O=C(c1ccco1)N1CCN(c2ncnc3c2[nH]c2ccc(Br)cc23)CC1 ?
PTEN del growth: inactive; Lung fibro prol: inactive; bCat KO growth: inactive; HUVEC inhibit: inactive; H69AR growth 86K: 38

What do the screens show for `CCCCC(CC)CNC(=O)C(=O)c1ccccc1NC(C)=O` (stereo unspecified)?
PTEN del growth: inactive; bCat KO growth: inactive

How did COc1ccc2c(C)nc(Nc3nc(C)c(C)c(=O)[nH]3)nc2c1 do in these assays?
PTEN del growth: 1.6; Lung fibro prol: 13; bCat KO growth: 1.7; HUVEC inhibit: 14; H69AR growth 86K: 31

Results for CCOC(=O)C1(Nc2nccs2)Sc2ccccc2NC1=O (stereo unspecified) ?
PTEN del growth: inactive; Lung fibro prol: inactive; bCat KO growth: inactive; HUVEC inhibit: inactive; H69AR growth 86K: 15.8
